Test results reported in ChEMBL document CHEMBL5576140, “Computational Design of Pore-Forming Peptides with Potent Antimicrobial and Anticancer Activities” (J Med Chem, 2024).
Activity calls are given as the source filed them. The calls are words filed in the database; no cut-off is given here.

What was measured:
Staphylococcus aureus = assay: Depolarization of cytoplasmic membrane in Staphylococcus aureus ATCC 12600 at MIC measured for 45 mins by DiSC3-(5) dye based assay; format: functional, organism-based
Summary of the method: (§1)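 Bacteria loaded with membrane-potential dye DiSC3-(5), then treated with peptide at its MIC for the respective strain; depolarization read as rise in dye fluorescence; polymyxin B and levofloxacin as reference antibiotics.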

[1] = Cytotoxicity against human granulocytes assessed as deleterious effect upto 50 uM by flow cytometry; format: toxicity, cell-based; conditions: granulocyte
Summary of the method: (§2)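 Whole blood from a healthy donor treated with peptides up to 50 μM; effect on B and T lymphocytes, granulocytes and monocytes assessed.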

MCF7 [2] = assay: Induction of apoptosis in human MCF7 cells in DMEM medium at pH 6 assessed as increase in cleaved capase-3 level at 10 uM; format: functional, cell-based
Summary of the method: (§3)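 MCF-7 cells treated with peptides at pH 6; apoptosis detected by immunoblotting for cleaved PARP and cleaved caspase-3.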

Pseudomonas aeruginosa [3] = assay: Induction of outer membrane permeabilization in Pseudomonas aeruginosa PAO1 measured for 20 mins by NPN uptake assay; format: functional, organism-based
Summary of the method: (§4)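 Outer-membrane permeabilization of Gram-negative bacteria read as rise in fluorescence of the lipophilic dye NPN, which enters only when outer-membrane integrity is compromised. Peptides applied at their MIC against the respective strain; polymyxin B and levofloxacin as reference antibiotics. Triplicates.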

[4] = Anti-cancer activity against human MEC-1 cells incubated for 24 hrs by WST assay; format: functional, cell-based; conditions: MEC1, 24 h
SUD4 = assay: Anti-cancer activity against human SU-DHL-4 cells incubated for 24 hrs by WST assay; format: functional, cell-based; conditions: SU-DHL-4, 24 h
Escherichia coli [5] = assay: Induction of outer membrane permeabilization in Escherichia coli ATCC 11775 measured for 20 mins by NPN uptake assay; format: functional, organism-based
MCF7 [6] = assay: Induction of apoptosis in human MCF7 cells in DMEM medium at pH 6 assessed as increase in cleaved PARP level at 10 uM; format: functional, cell-based; summary of the method: as §3
MCF7 [7] = assay: pH-dependent anticancer activity against human MCF7 cells in RPMI medium at 10 uM incubated for 1 hr; format: functional, cell-based
Summary of the method: (§5)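 Cells cultured in RPMI, DMEM or PBS, each adjusted to pH 8, 7 or 6, plus one unadjusted (~7.6). Peptide at 10 μM for only 1 h, to limit pH drift from CO₂-bicarbonate buffering. Cell viability read. Controls were melittin, ampicillin and PBS. Two independent repetitions; effects analysed by ANOVA.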

Staphylococcus carnosus = assay: Antimicrobial activity against Staphylococcus carnosus CCM 4838T incubated for 24 hrs by broth microdilution assay; format: functional
HL-60 [8] = assay: Anti-cancer activity against human HL-60 cells at 10 uM incubated for 30 mins; format: functional, cell-based
Acinetobacter baumannii [9] = assay: Depolarization of cytoplasmic membrane in Acinetobacter baumannii ATCC 19606 at MIC measured for 45 mins by DiSC3-(5) dye based assay; format: functional, organism-based; summary of the method: as §1
K562 [10] = assay: pH-dependent anticancer activity against human K562 cells in PBS medium at 10 uM incubated for 1 hr; format: functional, cell-based; summary of the method: as §5
HL-60 [11] = assay: pH-dependent anticancer activity against human HL-60 cells in DMEM medium at 10 uM incubated for 1 hr; format: functional, cell-based; summary of the method: as §5
MCF7 [12] = assay: pH-dependent anticancer activity against human MCF7 cells in DMEM medium at 10 uM incubated for 1 hr; format: functional, cell-based; summary of the method: as §5
MOLM-13 = assay: Anti-cancer activity against human MOLM-13 cells incubated for 24 hrs by WST assay; format: functional, cell-based; conditions: MOLM-13, 24 h
[13] = Toxicity in neutropenic CD-1 mouse deep thigh infection model infected with Acinetobacter baumannii ATCC 19606 assessed as body weight change at 1.33 mg/kg, ip measured after 4 days; format: organism-based; conditions: in vivo, 96 h, time 4 day
Summary of the method: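 Neutropenic mice infected intramuscularly in the right thigh with 10⁶ cells per mL of A. baumannii ATCC 19606. […] Body weight monitored for toxicity. Euthanasia 4 days post-infection (day 8). n = 6 per group, from three inocula.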

[14] = Anti-cancer activity against human NHDF cells incubated for 72 hrs by Cell Titer Glo assay; format: toxicity, cell-based
T-cell line = assay: Cytotoxicity against human T-lymphocytes assessed as deleterious effect upto 50 uM by flow cytometry; format: toxicity, cell-based; summary of the method: as §2
HL-60 [15] = assay: pH-dependent anticancer activity against human HL-60 cells in PBS medium at 10 uM incubated for 1 hr; format: functional, cell-based; summary of the method: as §5
Acinetobacter baumannii [16] = assay: Induction of outer membrane permeabilization in Acinetobacter baumannii ATCC 19606 measured for 20 mins by NPN uptake assay; format: functional, organism-based
[17] = Toxicity against reconstructed human skin model assessed as tissue viability at 50 uM incubated for 1 hr followed by compound washout measured after 42 hrs by MTT assay; format: tissue-based, Skin of body; conditions: read-out: Activity
Summary of the method: (§6)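 Reconstructed human epidermis with stratum corneum, per OECD TG 439 skin irritation guideline. Tissues exposed 1 h to peptide at 50 μM, then 42 h post-treatment incubation. Viability read by MTT. Controls were SDS and melittin.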

HCT-116 [18] = assay: pH-dependent anticancer activity against human HCT-116 cells in RPMI medium at 10 uM incubated for 1 hr; format: functional, cell-based; summary of the method: as §5
Pseudomonas aeruginosa [19] = assay: Depolarization of cytoplasmic membrane in Pseudomonas aeruginosa PAO1 at MIC measured for 45 mins by DiSC3-(5) dye based assay; format: functional, organism-based; summary of the method: as §1
B cell = assay: Cytotoxicity against human B-lymphocytes assessed as deleterious effect upto 50 uM by flow cytometry; format: toxicity, cell-based; summary of the method: as §2
HCT-116 [20] = assay: pH-dependent anticancer activity against human HCT-116 cells in PBS medium at 10 uM incubated for 1 hr; format: functional, cell-based; summary of the method: as §5
Escherichia coli [21] = assay: Depolarization of cytoplasmic membrane in Escherichia coli ATCC 11775 at MIC measured for 45 mins by DiSC3-(5) dye based assay; format: functional, organism-based; summary of the method: as §1
Monocyte = assay: Cytotoxicity against human monocytes assessed as deleterious effect upto 50 uM by flow cytometry; format: toxicity, cell-based; summary of the method: as §2
Klebsiella pneumoniae [22] = assay: Depolarization of cytoplasmic membrane in Klebsiella pneumoniae ATCC 13883 at MIC measured for 45 mins by DiSC3-(5) dye based assay; format: functional, organism-based; summary of the method: as §1
HL-60 [23] = assay: pH-dependent anticancer activity against human HL-60 cells in RPMI medium at 10 uM incubated for 1 hr; format: functional, cell-based; summary of the method: as §5
K562 [24] = assay: pH-dependent anticancer activity against human K562 cells in RPMI medium at 10 uM incubated for 1 hr; format: functional, cell-based; summary of the method: as §5
MCF7 [25] = assay: pH-dependent anticancer activity against human MCF7 cells in PBS medium at 10 uM incubated for 1 hr; format: functional, cell-based; summary of the method: as §5
HCT-116 [26] = assay: pH-dependent anticancer activity against human HCT-116 cells in DMEM medium at 10 uM incubated for 1 hr; format: functional, cell-based; summary of the method: as §5
[27] = Toxicity against reconstructed human skin model assessed as irritation at 50 uM incubated for 1 hr followed by compound washout measured after 42 hrs by MTT assay; format: tissue-based, Skin of body; summary of the method: as §6
Klebsiella pneumoniae [28] = assay: Induction of outer membrane permeabilization in Klebsiella pneumoniae ATCC 13883 measured for 20 mins by NPN uptake assay; format: functional, organism-based; summary of the method: as §4
[29] = Stability in simulated pore POPC lipid bilayer membrane; format: physicochemical
Summary of the method: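 Coarse-grained MD with the "scaled" Martini force field, peptides in POPC membrane, 51 μs. Counts transmembrane peptides at 51 μs. Water beads within 2 nm vertically of membrane centre and peptide–peptide interaction energy averaged over 48–51 μs. Contacts (salt bridge or stacking) scored below 0.8 nm and called stable if present ≥50% of the time.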

Enterococcus faecium = assay: Depolarization of cytoplasmic membrane in Enterococcus faecium ATCC 700221 at MIC measured for 45 mins by DiSC3-(5) dye based assay; format: functional, organism-based; summary of the method: as §1
K562 [30] = assay: pH-dependent anticancer activity against human K562 cells in DMEM medium at 10 uM incubated for 1 hr; format: functional, cell-based; summary of the method: as §5
Acinetobacter baumannii [31] = assay: Anti-infective activity against Acinetobacter baumannii ATCC 19606 infected in neutropenic CD-1 mouse deep thigh infection model assessed as reduction in bacterial load at 1.33 mg/kg, ip measured after 4 days; format: functional, organism-based; conditions: time 4.0 day
Summary of the method: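 Neutropenic mice infected intramuscularly in right thigh with 10⁶ cells per mL A. baumannii ATCC 19606; single intraperitoneal peptide dose at 10× MIC; bacterial load determined 4 days after treatment (euthanized day 8); n = 6 per group from three inocula; one-way ANOVA with Dunnett's test versus untreated.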

## H-HHHHLKKILKKLFQFINQLDNQLQDIHHHH-OH
Staphylococcus aureus
  Activity: Active
[1]
  Activity: Non-Toxic
MCF7 [2]
  Activity: Active
Pseudomonas aeruginosa [3]
  Activity: Active
[4]
  IC50: 1 µM
SUD4
  IC50: 1 µM
Escherichia coli [5]
  Activity: Active
MCF7 [6]
  Activity: Active
MCF7 [7]
  Activity: Active
Staphylococcus carnosus
  MIC: > 50 µM
HL-60 [8]
  Activity: Active
Acinetobacter baumannii [9]
  Activity: Active
K562 [10]
  Activity: Active
HL-60 [11]
  Activity: Active
MCF7 [12]
  Activity: Active
MOLM-13
  IC50: 1 µM
[13]
  Activity: Non-Toxic
[14]
  IC50 at 72 h: > 200 µM
T-cell line
  Activity: Non-Toxic
HL-60 [15]
  Activity: Active
Acinetobacter baumannii [16]
  Activity: inactive
[17]
  viability at 1 h, 50 µM: 100%
HCT-116 [18]
  Activity: Active
Pseudomonas aeruginosa [19]
  Activity: Active
B cell
  Activity: Non-Toxic
HCT-116 [20]
  Activity: Active
Escherichia coli [21]
  Activity: Active
Monocyte
  Activity: Non-Toxic
Klebsiella pneumoniae [22]
  Activity: Active
HL-60 [23]
  Activity: Active
K562 [24]
  Activity: Active
MCF7 [25]
  Activity: Active
HCT-116 [26]
  Activity: Active
[27]
  Activity: Non-Toxic
Klebsiella pneumoniae [28]
  Activity: Active
[29]
  Stability: Stable
Enterococcus faecium
  Activity: Active
K562 [30]
  Activity: Active
Acinetobacter baumannii [31]
  Activity: inactive
